Assay results of several laboratories.
Compare with care: the assays were run in different laboratories. Converted amounts (≈) assume the structure as drawn.

O=C1C=C(OCc2cn(-c3ccc([N+](=O)[O-])cc3)nn2)C(=O)c2ccccc21 — IC50 (Escherichia coli; microbial growth, broth dilution; ATCC25922): 396 µg/mL (≈ 1050 µM)
COc1c(N2C[C@@H]3CCCN[C@@H]3C2)c(F)cc2c(=O)c(C(=O)O)cn(C3CC3)c12 — MIC90 (Escherichia coli; microbial growth; ATCC 8739, ATCC8739): 0.06 µg/mL (≈ 0.149 µM)
CNC(=O)c1cc(COc2nnc(Nc3ccc(Cl)cc3)c3ccoc23)ccn1 — MIC (Staphylococcus aureus; microbial growth; NCTC8325): > 30 µM
O=C(O)CN1C(=O)/C(=C/c2ccc(-c3ccc(N(c4ccccc4)c4ccccc4)cc3)c3ccccc23)NC1=S — MBC (Micrococcus luteus; microbial killing, broth dilution; ATCC10240): > 1000 µg/mL
CC(C)c1nn(-c2nc3ccc(Cl)cc3s2)c2c1C(=O)c1ccccc1-2 — inhibition zone (Staphylococcus aureus; microbial growth, well diffusion; NCIM5021; 250 µg/mL): 11 mm
O=C(O)CN1C(=O)/C(=C/c2ccc(-c3ccc(N(c4ccccc4)c4ccccc4)cc3)cc2)SC1=S — MBC (Staphylococcus aureus; microbial killing, broth dilution; ATCC25923): 31.3 µg/mL (≈ 59.9 µM)
COc1ccc2nc(-n3nc(CC(C)C)c4c3-c3ccccc3C4=O)sc2c1 — inhibition zone (Staphylococcus aureus; microbial growth, well diffusion; NCIM5021; 250 µg/mL): 12 mm
COc1ccc(S(=O)(=O)N(C(C)=O)c2ccccc2/C=C/c2cc[n+]([O-])cc2)cc1 — MIC (Staphylococcus aureus; microbial growth; NCTC8325): > 30 µM
O=C1NC(=S)N/C1=C\c1ccc(-c2ccc(N(c3ccccc3)c3ccccc3)cc2)cc1 — MBC (Micrococcus luteus; microbial killing, broth dilution; ATCC10240): > 1000 µg/mL
Cc1nn(-c2nc3ccc(Br)cc3s2)c2c1C(=O)c1ccccc1-2 — inhibition zone (Staphylococcus aureus; microbial growth, well diffusion; NCIM5021; 500 µg/mL): 12 mm
CC[C@@H]1C(=O)N(C)c2cnc(Nc3ccc(C(=O)N[C@H]4CC[C@H](N5CCN(CC6CC6)CC5)CC4)cc3OC)nc2N1C(C)C — MIC (Staphylococcus aureus; microbial growth; NCTC8325): > 30 µM
Cc1ccc(C(C)C)cc1OS(=O)(=O)c1ccc([N+](=O)[O-])cc1 — IC50 (Escherichia coli; microbial growth, broth dilution; ATCC25922): 176 µg/mL (≈ 525 µM)
O=C(O)CN1C(=O)/C(=C/c2c3ccccc3c(-c3ccc(N(c4ccccc4)c4ccccc4)cc3)c3ccccc23)SC1=S — MBC (Micrococcus luteus; microbial killing, broth dilution; ATCC10240): 125 µg/mL (≈ 201 µM)
O=[N+]([O-])c1ccc(S(=O)(=O)Oc2cccc3cccnc23)cc1 — IC50 (Escherichia coli; microbial growth, broth dilution; ATCC25922): 215 µg/mL (≈ 650 µM)
COc1cc2c(N3CCN(C(=O)Nc4ccc(OC(C)C)cc4)CC3)ncnc2cc1OCCCN1CCCCC1 — MIC (Staphylococcus aureus; microbial growth; NCTC8325): > 30 µM
O=C(N[C@H](CO)[C@H](O)c1ccc([N+](=O)[O-])cc1)C(Cl)Cl — MIC90 (Escherichia coli; microbial growth; ATCC 8739, ATCC8739): 3.9 µg/mL (≈ 12.1 µM)
Cc1ccc(Nc2nccc(N(C)c3ccc4c(C)n(C)nc4c3)n2)cc1S(N)(=O)=O — MIC (Staphylococcus aureus; microbial growth; NCTC8325): > 30 µM
Cc1ccc(C(C)C)cc1OCc1cn(-c2ccc(C(=O)O)cc2)nn1 — IC50 (Escherichia coli; microbial growth, broth dilution; ATCC25922): 15.3 µg/mL (≈ 43.5 µM)
O=C(O)CN1C(=O)/C(=C/c2ccc(-c3ccc(N(c4ccccc4)c4ccccc4)cc3)cc2)NC1=S — MBC (Micrococcus luteus; microbial killing, broth dilution; ATCC10240): 31.3 µg/mL (≈ 61.9 µM)
O=C(O)c1ccc(-n2cc(COC3=CC(=O)c4ccccc4C3=O)nn2)cc1 — IC50 (Escherichia coli; microbial growth, broth dilution; ATCC25922): 22.6 µg/mL (≈ 60.1 µM)
Cc1ccc2nc(-n3nc(CC(C)C)c4c3-c3ccccc3C4=O)sc2c1 — inhibition zone (Staphylococcus aureus; microbial growth, well diffusion; NCIM5021; 250 µg/mL): 11 mm
Cc1ccc(-n2cc(COC3=CC(=O)c4ccccc4C3=O)nn2)cc1 — IC50 (Escherichia coli; microbial growth, broth dilution; ATCC25922): 224 µg/mL (≈ 647 µM)
O=C1NC(=S)N/C1=C\c1ccc(-c2ccc(N(c3ccccc3)c3ccccc3)cc2)c2ccccc12 — MBC (Micrococcus luteus; microbial killing, broth dilution; ATCC10240): > 1000 µg/mL
O=C1C=C(OCc2cn(-c3ccccc3)nn2)C(=O)c2ccccc21 — IC50 (Escherichia coli; microbial growth, broth dilution; ATCC25922): 99.5 µg/mL (≈ 300 µM)
CC(C)c1nn(-c2nc3ccc(Br)cc3s2)c2c1C(=O)c1ccccc1-2 — inhibition zone (Staphylococcus aureus; microbial growth, well diffusion; NCIM5021; 500 µg/mL): 11 mm
CNC(=O)c1cc(Oc2ccc(NC(=O)Nc3ccc(Cl)c(C(F)(F)F)c3)c(F)c2)ccn1 — MIC (Staphylococcus aureus; microbial growth; NCTC8325): 3 µM (≈ 1.45 µg/mL)
Cc1nn(-c2nc3ccccc3s2)c2c1C(=O)c1ccccc1-2 — inhibition zone (Staphylococcus aureus; microbial growth, well diffusion; NCIM5021; 500 µg/mL): 11 mm
C#CCCCCC(=O)Nc1ccccc1 — MIC (Staphylococcus aureus; microbial growth; NCTC8325): > 100 µM
Cc1nn(-c2nc3ccc(Cl)cc3s2)c2c1C(=O)c1ccccc1-2 — inhibition zone (Staphylococcus aureus; microbial growth, well diffusion; NCIM5021; 125 µg/mL): 10 mm
COc1cc2ncnc(Nc3ccc(F)c(Cl)c3)c2cc1OCCCN1CCOCC1 — MIC (Staphylococcus aureus; microbial growth; NCTC8325): > 30 µM
O=C1NC(=S)S/C1=C\c1ccc(-c2ccc(N(c3ccccc3)c3ccccc3)cc2)cc1 — MBC (Micrococcus luteus; microbial killing, broth dilution; ATCC10240): 500 µg/mL (≈ 1080 µM)
CC(C)Cc1nn(-c2nc3ccc(Br)cc3s2)c2c1C(=O)c1ccccc1-2 — inhibition zone (Staphylococcus aureus; microbial growth, well diffusion; NCIM5021; 1000 µg/mL): 21 mm
CCCCS(=O)(=O)Oc1cccc2cccnc12 — IC50 (Escherichia coli; microbial growth, broth dilution; ATCC25922): 194 µg/mL (≈ 732 µM)
